Test results published in ChEMBL document CHEMBL4007449, “Novel multi-substituted benzyl acridone derivatives as survivin inhibitors for hepatocellular carcinoma treatment” (Eur J Med Chem, 2017).
pIC50: −log10 of the molar value. Activity calls are given as the source filed them. The rule behind the calls is not given here.

Tests used:
HepG2 [1] = assay: Antiproliferative activity against human HepG2 cells after 48 hrs by MTT assay; type: functional, cell-based; conditions: HepG2, 48 h
Summary of the method: (§1)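 Cells grown in DMEM with 10% FBS at 37 °C, 5% CO2; seeded at 6 × 10^3 cells/well, allowed to attach 12 h, then exposed to compound at final 50, 25, 10, 1 and 0.1 µM for 48 h. MTT (5 mg/mL) added for 4 h, formazan dissolved in DMSO, absorbance read at 490 nm; IC50 taken from the resulting curve.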

MCF7 = assay: Antiproliferative activity against human MCF7 cells after 48 hrs by MTT assay; type: functional, cell-based; conditions: MCF7, 48 h; summary of the method: as §1
[2] = Antiproliferative activity against human QGY7701 cells after 48 hrs by MTT assay; type: cell-based; conditions: QGY7701, 48 h; summary of the method: as §1
[3] = Selectivity index, ratio of IC50 for human QGY7701 cells to IC50 for human HepG2 cells; type: functional
Summary of the method: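 Ratio built from MTT IC50 values: QGY-7701 and HepG2 cells in DMEM/10% FBS, seeded at 6 × 10^3 cells/well, attached 12 h, treated 48 h at final 0.1–50 µM, MTT 4 h, DMSO solubilisation, absorbance at 490 nm.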

[4] = molecular target: T1, DNA topoisomerase 1 (Homo sapiens) (UniProt P11387); assay: Inhibition of recombinant human topoisomerase-1-mediated relaxation of pBR322 DNA substrate after 30 mins agarose gel electrophoresis method
T1 sequence (whole entry): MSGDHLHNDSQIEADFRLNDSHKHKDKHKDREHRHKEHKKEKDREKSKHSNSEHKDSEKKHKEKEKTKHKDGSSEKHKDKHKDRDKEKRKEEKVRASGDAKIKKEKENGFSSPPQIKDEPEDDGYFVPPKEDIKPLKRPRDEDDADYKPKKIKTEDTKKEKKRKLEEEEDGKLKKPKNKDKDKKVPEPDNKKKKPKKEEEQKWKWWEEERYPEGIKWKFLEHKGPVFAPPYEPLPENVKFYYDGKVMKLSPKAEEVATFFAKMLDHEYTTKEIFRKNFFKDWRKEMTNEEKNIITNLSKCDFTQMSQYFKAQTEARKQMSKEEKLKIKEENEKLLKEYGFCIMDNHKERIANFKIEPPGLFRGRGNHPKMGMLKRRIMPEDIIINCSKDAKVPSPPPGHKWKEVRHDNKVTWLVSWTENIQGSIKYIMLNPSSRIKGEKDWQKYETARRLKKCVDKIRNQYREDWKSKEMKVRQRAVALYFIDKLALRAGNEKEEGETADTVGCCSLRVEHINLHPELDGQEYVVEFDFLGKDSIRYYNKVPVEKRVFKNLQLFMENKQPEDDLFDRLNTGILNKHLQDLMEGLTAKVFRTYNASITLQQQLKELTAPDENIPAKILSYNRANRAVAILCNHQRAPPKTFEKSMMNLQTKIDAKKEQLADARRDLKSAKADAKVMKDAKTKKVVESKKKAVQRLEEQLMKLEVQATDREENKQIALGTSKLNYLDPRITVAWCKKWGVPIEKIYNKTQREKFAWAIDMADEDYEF

Bos taurus = species on record: Bos taurus; assay: Binding affinity to calf thymus DNA at 40 uM after 5 mins by UV absorbance spectrophotometric method; conditions: in the assay text read “fluorescence spectroscopic method” for “UV absorbance spectrophotometric method”
Summary of the method: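 Fluorescence emission titration on a spectrofluorometer in 5 mM Tris, 50 mM NaCl, pH 7.2. Compound fixed at 40 µM final; ct DNA added at 0, 8, 16, 24, 32, 40, 60, 80 and 120 µM final. DNA concentration set by UV using ε260 = 6600 M-1 cm-1. Excitation 280 nm; 5 min incubation before reading.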

Homo sapiens [5] = species on record: Homo sapiens; assay: Inhibition of recombinant human topoisomerase-2-mediated decatenation at 50 uM using kinetoplast DNA as substrate after 30 mins agarose gel electrophoresis method relative to control
Summary of the method: (§2)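 Human Topo II decatenation run by a contract laboratory. Compound or 50% DMSO combined with reaction mix and diluted enzyme, incubated 35 ± 2 °C for 30 min, then stop buffer added. Products separated on 1% agarose, stained 10 min with 2.3 µg/ml ethidium bromide, destained 20 min, bands quantified densitometrically. Doxorubicin at 1 and 10 µM as positive controls, no-compound negative control; run in duplicate.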

[6] = molecular target: Baculoviral IAP repeat-containing protein 5 (Homo sapiens) (UniProt O15392); assay: Binding affinity to survivin (unknown origin) after 20 mins by spectrofluorimetric titration method
Summary of the method: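 Intrinsic fluorescence titration of purified survivin (0.3 µM) in 10 mM PBS, pH 7.4, at 37 °C. Compound added to final 0–1.6 µM; 20 min incubation before recording emission spectra with excitation at 280 nm. Spectra compared with and without survivin.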

HepG2 [7] = assay: Downregulation of survivin expression in human HepG2 cells after 24 hrs by Western blot method; type: functional, cell-based
Summary of the method: (§3)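 HepG2 cells in 6 cm dishes exposed to a range of concentrations (1–10 µM) for 24 h. Lysate protein measured by BCA, run on 12% SDS-PAGE and transferred to PVDF. Membrane blocked in 5% milk for 1 h, primary antibody overnight at 4 °C, bands imaged after antibody hybridisation.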

HepG2 [8] = assay: Upregulation of cleaved caspase-7 expression in human HepG2 cells at 10 uM after 24 hrs by Western blot method; type: functional, cell-based; summary of the method: as §3
HepG2 [9] = assay: Upregulation of cleaved PARP expression in human HepG2 cells up to 10 uM after 24 hrs by Western blot method; type: functional, cell-based; summary of the method: as §3
HepG2 [10] = assay: Downregulation of Bcl2 expression in human HepG2 cells at 10 uM after 24 hrs by Western blot method; type: functional, cell-based; summary of the method: as §3
[11] = molecular target: Baculoviral IAP repeat-containing protein 5 (Homo sapiens) (UniProt O15392); assay: Binding affinity to survivin (unknown origin) up to 1.8 uM after 20 mins by spectrofluorimetric titration method
Homo sapiens [12] = species on record: Homo sapiens; assay: Inhibition of recombinant human topoisomerase-2-mediated decatenation at 10 uM using kinetoplast DNA as substrate after 30 mins agarose gel electrophoresis method relative to control; summary of the method: as §2
Mus musculus [13] = assay: Toxicity in nude mouse ectopically xenografted with human HepG2 cells assessed as body weight loss at 25 mg/kg, ip administered once in 2 days measured after 10 days relative to control; type: organism-based; conditions: in vivo, 240 h
HepG2 [14] = assay: Antitumor activity against human HepG2 cells ectopically xenografted in nude mouse assessed as tumor growth inhibition at 25 mg/kg, ip administered once in 2 days measured after 30 days relative to control; type: functional; conditions: read-out: TGI
Mus musculus [15] = assay: Toxicity in nude mouse ectopically xenografted with human HepG2 cells assessed as liver weight at 25 mg/kg, ip administered once in 2 days measured after 30 days (reference value: 0.069 to 0.434 g); type: organism-based; conditions: in vivo, 720 h
Mus musculus [16] = assay: Toxicity in nude mouse ectopically xenografted with human HepG2 cells assessed as liver weight index at 25 mg/kg, ip administered once in 2 days measured after 30 days (reference value: 0.0009 to 0.0187); type: organism-based; conditions: in vivo, 720 h
Mus musculus [17] = assay: Toxicity in nude mouse ectopically xenografted with human HepG2 cells assessed as spleen weight at 25 mg/kg, ip administered once in 2 days measured after 30 days (reference value: 0.071 to 0.248 g); type: organism-based; conditions: in vivo, 720 h
Mus musculus [18] = assay: Toxicity in nude mouse ectopically xenografted with human HepG2 cells assessed as spleen weight index at 25 mg/kg, ip administered once in 2 days measured after 30 days (reference value: 0.002 to 0.0106); type: organism-based; conditions: in vivo, 720 h
HepG2 [19] = assay: Antitumor activity against human HepG2 cells ectopically xenografted in nude mouse assessed as tumor growth inhibition at 3 mg/kg, ip administered once in 2 days measured after 30 days relative to control; type: functional; conditions: read-out: TGI
Summary of the method: (§4)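 HepG2 cells implanted subcutaneously in the flanks of nude mice, randomised into groups of 5: blank, 5-FU (25 mg/kg) and test compound hydrochloride at 0.33 or 3 mg/kg, given i.p. once every 2 days. Tumour volume and body weight recorded every 2 days. Mice euthanised on day 30; tumours, liver and spleen weighed and organ indices calculated; tumour growth inhibition derived.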

Mus musculus [20] = assay: Toxicity in nude mouse ectopically xenografted with human HepG2 cells assessed as body weight loss at 0.33 to 3 mg/kg, ip administered once in 2 days measured up to 30 days post dose; type: organism-based; conditions: in vivo; summary of the method: as §4
Mus musculus [21] = assay: Toxicity in nude mouse ectopically xenografted with human HepG2 cells assessed as effect on normal growth at 0.33 to 3 mg/kg, ip administered once in 2 days measured up to 30 days post dose; type: organism-based; conditions: in vivo; summary of the method: as §4
Mus musculus [22] = assay: Toxicity in nude mouse ectopically xenografted with human HepG2 cells assessed as effect on normal behavior at 0.33 to 3 mg/kg, ip administered once in 2 days measured up to 30 days post dose; type: organism-based; conditions: in vivo; summary of the method: as §4
Mus musculus [23] = assay: Toxicity in nude mouse ectopically xenografted with human HepG2 cells assessed as liver weight at 3 mg/kg, ip administered once in 2 days measured after 30 days (reference value: 0.069 to 0.434 g); type: organism-based; conditions: in vivo, 720 h; summary of the method: as §4
Mus musculus [24] = assay: Toxicity in nude mouse ectopically xenografted with human HepG2 cells assessed as liver weight at 0.33 mg/kg, ip administered once in 2 days measured after 30 days (reference value: 0.069 to 0.434 g); type: organism-based; conditions: in vivo, 720 h; summary of the method: as §4
Mus musculus [25] = assay: Toxicity in nude mouse ectopically xenografted with human HepG2 cells assessed as liver weight index at 3 mg/kg, ip administered once in 2 days measured after 30 days (reference value: 0.0009 to 0.0187); type: organism-based; conditions: in vivo, 720 h; summary of the method: as §4
Mus musculus [26] = assay: Toxicity in nude mouse ectopically xenografted with human HepG2 cells assessed as liver weight index at 0.33 mg/kg, ip administered once in 2 days measured after 30 days (reference value: 0.0009 to 0.0187); type: organism-based; conditions: in vivo, 720 h; summary of the method: as §4
Mus musculus [27] = assay: Toxicity in nude mouse ectopically xenografted with human HepG2 cells assessed as spleen weight at 3 mg/kg, ip administered once in 2 days measured after 30 days (reference value: 0.071 to 0.248 g); type: organism-based; conditions: in vivo, 720 h; summary of the method: as §4
Mus musculus [28] = assay: Toxicity in nude mouse ectopically xenografted with human HepG2 cells assessed as spleen weight at 0.33 mg/kg, ip administered once in 2 days measured after 30 days (reference value: 0.071 to 0.248 g); type: organism-based; conditions: in vivo, 720 h; summary of the method: as §4
Mus musculus [29] = assay: Toxicity in nude mouse ectopically xenografted with human HepG2 cells assessed as spleen weight index at 3 mg/kg, ip administered once in 2 days measured after 30 days (reference value: 0.002 to 0.0106); type: organism-based; conditions: in vivo, 720 h; summary of the method: as §4
Mus musculus [30] = assay: Toxicity in ip dosed nude mouse ectopically xenografted with human HepG2 cells assessed as increase in spleen weight administered once in 2 days measured after 30 days; type: organism-based; conditions: in vivo, 720 h; summary of the method: as §4
Mus musculus [31] = assay: Toxicity in nude mouse ectopically xenografted with human HepG2 cells assessed as spleen weight index at 0.33 mg/kg, ip administered once in 2 days measured after 30 days (reference value: 0.002 to 0.0106); type: organism-based; conditions: in vivo, 720 h; summary of the method: as §4

Chain of Baculoviral IAP repeat-containing protein 5 (Homo sapiens) (O15392 whole entry): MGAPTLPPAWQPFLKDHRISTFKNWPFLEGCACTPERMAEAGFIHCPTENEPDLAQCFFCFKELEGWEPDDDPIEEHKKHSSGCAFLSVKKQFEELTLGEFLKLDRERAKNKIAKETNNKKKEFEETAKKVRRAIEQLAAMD

COc1ccc(CNc2ccc(C(=O)NCCCN(C)C)c3[nH]c4c([N+](=O)[O-])cccc4c(=O)c23)cc1 [listing 1 of 2 here]
pIC50 (HepG2 [1]): 5.45
pIC50 (MCF7): 5.36
pIC50 [2]: 4.39
Ratio IC50 [3]: 11

COc1ccc(CNc2ccc(C(=O)NCCCN(C)C)c3[nH]c4c([N+](=O)[O-])cccc4c(=O)c23)cc1 [listing 2 of 2 here]
inhibition [4]: inactive
Activity (Bos taurus): inactive
inhibition (Homo sapiens [5]): 10.9%
Activity [6]: Dose-dependent effect
Activity (HepG2 [7]): Dose-dependent effect
Activity (HepG2 [8]): Active
Activity (HepG2 [9]): Active
Activity (HepG2 [10]): Active

COCCN1C(C)=[N+](Cc2cnccn2)C2Cc3ccccc3CC21 (stereo not drawn)
pIC50 (HepG2 [1]): 4.82
pIC50 (MCF7): 5.38
Activity [11]: inactive

COc1cccc(CNc2ccc(C(=O)NCCN(C)C)c3[nH]c4c(C)cccc4c(=O)c23)c1
pIC50 (HepG2 [1]): 5.55
pIC50 (MCF7): 5.44
pIC50 [2]: 5.51

COc1cccc2c1C(=O)c1c(O)c3c(c(O)c1C2=O)C[C@@](O)(C(=O)CO)C[C@@H]3O[C@H]1C[C@H](N)[C@H](O)[C@H](C)O1
inhibition (Homo sapiens [12]): 74.4%

O=c1[nH]cc(F)c(=O)[nH]1 [FLUOROURACIL]
Activity (Mus musculus [13]): 30%
inhibition in vivo at 25 mg/kg (HepG2 [14]): 64%
Activity (Mus musculus [15]): 0.062 to 0.419 g
Activity index (Mus musculus [16]): 0.0034 to 0.0231
Activity (Mus musculus [17]): 0.091 to 0.26 g
Activity index (Mus musculus [18]): 0.005 to 0.0144

COc1ccc(CNc2ccc(C(=O)NCCCN(C)C)c3[nH]c4c([N+](=O)[O-])cccc4c(=O)c23)cc1.Cl
inhibition in vivo at 3 mg/kg (HepG2 [19]): 54%
Activity (Mus musculus [20]): Non-Toxic
Activity (Mus musculus [21]): Non-Toxic
Activity (Mus musculus [22]): Non-Toxic
Activity (Mus musculus [23]): 0.032 to 0.421 g
Activity (Mus musculus [24]): 0.04 to 0.441 g
Activity index (Mus musculus [25]): 0.0025 to 0.0198
Activity index (Mus musculus [26]): 0.0016 to 0.0217
Activity (Mus musculus [27]): 0.084 to 0.344 g
Activity (Mus musculus [28]): 0.044 to 0.231 g
Activity index (Mus musculus [29]): 0.0042 to 0.0162
Activity (Mus musculus [30]): Dose-dependent effect
Activity index (Mus musculus [31]): 0.0016 to 0.0113
